In experiment [1] the target is T1, Papain (Carica papaya) (UniProt P00784).
T1 sequence (whole entry): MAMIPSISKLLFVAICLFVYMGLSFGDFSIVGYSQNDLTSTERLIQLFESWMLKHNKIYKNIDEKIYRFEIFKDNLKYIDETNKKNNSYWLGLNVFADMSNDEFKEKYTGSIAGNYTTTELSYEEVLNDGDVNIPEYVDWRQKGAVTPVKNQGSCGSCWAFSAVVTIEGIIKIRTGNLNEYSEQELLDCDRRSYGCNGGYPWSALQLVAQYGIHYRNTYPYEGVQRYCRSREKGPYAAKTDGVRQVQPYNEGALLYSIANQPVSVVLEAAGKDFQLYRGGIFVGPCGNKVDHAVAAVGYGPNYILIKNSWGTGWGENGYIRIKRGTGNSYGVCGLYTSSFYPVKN
Nature of the experiment: Inhibition of Carica papaya papain at 50 uM. Put shortly:
(§1)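 Carica papaya papain in 50 mM Tris-HCl pH 6.2 preincubated with compound for 20 min at 37 °C. Reaction started with 4-nitrophenyl acetate. Absorbance at 415 nm read each minute for 10 min at 37 °C, in duplicate. Relative inhibition calculated as the ratio of slopes, compound versus blank, over the linear range.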

Experiment [2] deals with Acetylcholinesterase (Electrophorus electricus) (UniProt O42275). Nature of the experiment: Inhibition of Electrophorus electricus AChE using acetylthiocholine iodide as substrate at 50 uM after 20 mins measured for 1 min interval for 30 mins by Ellman's method. Put shortly: (§2)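 Ellman assay in 50 mM Tris-HCl pH 8.0. Enzyme was preincubated with DTNB (3 mM stock) and compound at 30 °C for 20 min. Reaction started with ATChI for AChE or BTChI for BChE. Absorbance at 415 nm was read at 30 °C every 1 min for 30 min. Triplicates.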
Sequence of Acetylcholinesterase (Electrophorus electricus) (O42275 24-633 limits assumed): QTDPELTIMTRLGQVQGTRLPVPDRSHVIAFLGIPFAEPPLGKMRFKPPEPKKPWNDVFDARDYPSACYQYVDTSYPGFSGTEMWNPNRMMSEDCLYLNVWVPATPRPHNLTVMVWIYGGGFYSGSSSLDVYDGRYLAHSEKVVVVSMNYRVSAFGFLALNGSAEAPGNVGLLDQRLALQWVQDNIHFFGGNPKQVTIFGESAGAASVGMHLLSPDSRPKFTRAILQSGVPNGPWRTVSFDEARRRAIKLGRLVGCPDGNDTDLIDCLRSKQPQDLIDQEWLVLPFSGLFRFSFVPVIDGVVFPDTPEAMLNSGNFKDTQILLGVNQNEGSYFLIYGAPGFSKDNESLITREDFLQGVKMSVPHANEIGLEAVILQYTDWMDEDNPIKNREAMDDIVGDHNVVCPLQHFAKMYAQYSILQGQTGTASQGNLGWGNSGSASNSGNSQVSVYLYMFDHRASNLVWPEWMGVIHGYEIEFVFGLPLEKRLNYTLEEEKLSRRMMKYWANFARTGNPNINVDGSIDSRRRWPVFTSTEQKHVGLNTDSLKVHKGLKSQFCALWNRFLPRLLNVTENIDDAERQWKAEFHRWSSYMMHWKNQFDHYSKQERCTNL

Experiment [3] deals with Candida antarctica. Nature of the experiment: Inhibition of Candida antarctica lipase at 50 uM. A digest of the protocol:
(§3)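 Enzyme (bovine erythrocyte carbonic anhydrase II or Candida antarctica lipase) in 50 mM Tris-HCl pH 8.0 preincubated with compound for 20 min at 37 °C. Reaction started with 4-nitrophenyl acetate substrate. Absorbance at 415 nm followed each minute for 10 min at 37 °C, in duplicate. Relative inhibition taken as the slope ratio, compound over blank, over the linear range.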

Experiment [4] in a line: Cytotoxicity against mouse NIH/3T3 cells after 96 hrs by sulforhodamine-B assay. Type of experiment: cell-based. To be noted: NIH3T3, 96 h. A digest of the protocol:
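NIH 3T3 murine embryonic fibroblasts grown as monolayers in RPMI 1640 with 10% heat-inactivated FBS and penicillin/streptomycin, 37 °C, 5% CO2. Cells seeded, then exposed after 24 h to serial dilutions (0-30 μM) for 96 h, DMSO or DMF ≤0.5%. Fixed with 10% TCA at 4 °C, stained with 0.4% SRB, dye solubilized in 10 mM Tris base, absorbance read at 570 nm. Survival relative to untreated controls gave IC50. Triplicate.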
(In general: In SRB staining, fixed cells bind dye roughly in proportion to their protein.)

Experiment [5] concerns the target Carbonic anhydrase 2 (Bos taurus) (UniProt P00921). Description: Inhibition of bovine erythrocytes carbonic anhydrase 2 at 50 uM. Put shortly: as §3
Another experiment deals with Cholinesterase (Equus caballus, UniProt P81908). Nature of the experiment: Inhibition of equine serum BChE using butyrylthiocholine iodide as substrate after 20 mins measured for 1 min interval for 30 mins by Ellman's method.
Sequence of Cholinesterase (P81908 whole entry): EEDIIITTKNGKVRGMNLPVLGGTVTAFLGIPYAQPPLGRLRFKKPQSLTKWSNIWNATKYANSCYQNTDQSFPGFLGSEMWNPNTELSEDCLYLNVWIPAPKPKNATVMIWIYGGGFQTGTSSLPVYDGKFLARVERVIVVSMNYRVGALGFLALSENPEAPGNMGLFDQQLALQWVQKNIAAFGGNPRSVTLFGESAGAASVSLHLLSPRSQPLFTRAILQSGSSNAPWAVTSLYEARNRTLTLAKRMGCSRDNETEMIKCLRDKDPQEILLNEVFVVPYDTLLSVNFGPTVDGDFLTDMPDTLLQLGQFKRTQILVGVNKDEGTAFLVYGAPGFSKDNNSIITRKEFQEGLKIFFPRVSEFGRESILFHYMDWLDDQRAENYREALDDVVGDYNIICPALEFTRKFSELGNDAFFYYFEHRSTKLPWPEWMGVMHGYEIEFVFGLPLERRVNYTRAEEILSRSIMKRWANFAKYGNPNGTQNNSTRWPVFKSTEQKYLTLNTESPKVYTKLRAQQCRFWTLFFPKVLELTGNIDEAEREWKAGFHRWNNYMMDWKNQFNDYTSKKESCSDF
The next experiment deals with Acetylcholinesterase (Electrophorus electricus, UniProt O42275). Description: Inhibition of Electrophorus electricus AChE using acetylthiocholine iodide as substrate after 20 mins measured for 1 min interval for 30 mins by Ellman's method. On the technique in general: DTNB colorimetry detects thiols as they appear.
Sequence of Acetylcholinesterase (O42275 whole entry): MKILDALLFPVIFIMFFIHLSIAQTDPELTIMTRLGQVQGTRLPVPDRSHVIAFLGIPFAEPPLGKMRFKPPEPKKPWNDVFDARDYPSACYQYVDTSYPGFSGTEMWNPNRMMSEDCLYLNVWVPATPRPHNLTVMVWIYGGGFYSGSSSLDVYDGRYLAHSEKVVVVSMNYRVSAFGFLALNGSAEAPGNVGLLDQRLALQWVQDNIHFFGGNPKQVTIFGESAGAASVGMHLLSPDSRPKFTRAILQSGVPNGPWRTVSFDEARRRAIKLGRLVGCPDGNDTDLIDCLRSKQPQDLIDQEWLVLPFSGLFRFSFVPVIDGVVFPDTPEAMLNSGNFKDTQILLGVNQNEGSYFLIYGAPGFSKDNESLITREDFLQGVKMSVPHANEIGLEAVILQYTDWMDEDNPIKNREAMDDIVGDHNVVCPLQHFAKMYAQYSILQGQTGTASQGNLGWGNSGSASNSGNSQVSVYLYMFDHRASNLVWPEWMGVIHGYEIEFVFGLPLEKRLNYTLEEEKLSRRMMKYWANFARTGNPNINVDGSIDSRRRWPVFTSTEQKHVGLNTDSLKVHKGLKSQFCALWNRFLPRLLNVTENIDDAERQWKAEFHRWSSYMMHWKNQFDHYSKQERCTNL
The target of experiment [6] is Cholinesterase (Equus caballus) (UniProt P81908). Description: Inhibition of equine serum BChE using butyrylthiocholine iodide as substrate at 50 uM after 20 mins measured for 1 min interval for 30 mins by Ellman's method. A digest of the protocol: as §2
Sequence of Cholinesterase (Equus caballus) (P81908 whole entry): as the sequence (P81908 whole entry) above
Experiment [7] in a line: Selectivity ratio of Ki for Electrophorus electricus AChE to Ki for equine serum BChE. Put shortly: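 Ki from Ellman kinetics at pH 8.0 and 30 °C after 20 min enzyme–inhibitor–DTNB preincubation. Inhibitor at several concentrations plus a water blank; ATChI or BTChI at 0.9375, 0.625, 0.325 and 0.1875 mM. A415 read every 1 min for 30 min, in triplicate. Ki from Lineweaver-Burk, Dixon and Cornish-Bowden plots; F = Ki(AChE)/Ki(BChE).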

In experiment [8] the target is Cholinesterase (Equus caballus) (UniProt P81908). Description: Inhibition of equine serum BChE using butyrylthiocholine iodide as substrate at 10 uM after 20 mins measured for 1 min interval for 30 mins by Ellman's method. Put shortly: as §2
Experiment [9] has as its target Carbonic anhydrase 2 (Bos taurus) (UniProt P00921). Description: Inhibition of bovine erythrocytes carbonic anhydrase 2 at 10 uM. Put shortly:
as §3

For experiment [10], the target named is Acetylcholinesterase (Electrophorus electricus) (UniProt O42275). Description: Inhibition of Electrophorus electricus AChE using acetylthiocholine iodide as substrate at 10 uM after 20 mins measured for 1 min interval for 30 mins by Ellman's method. A digest of the protocol: as §2
The target of experiment [11] is T1, Papain (Carica papaya). Description: Inhibition of Carica papaya papain at 10 uM. Put shortly:
as §1

The test system of experiment [12] is Candida antarctica. Description: Inhibition of Candida antarctica lipase at 10 uM. Put shortly:
as §3

Sequence of Carbonic anhydrase 2 (Bos taurus) (P00921 2-260 limits assumed): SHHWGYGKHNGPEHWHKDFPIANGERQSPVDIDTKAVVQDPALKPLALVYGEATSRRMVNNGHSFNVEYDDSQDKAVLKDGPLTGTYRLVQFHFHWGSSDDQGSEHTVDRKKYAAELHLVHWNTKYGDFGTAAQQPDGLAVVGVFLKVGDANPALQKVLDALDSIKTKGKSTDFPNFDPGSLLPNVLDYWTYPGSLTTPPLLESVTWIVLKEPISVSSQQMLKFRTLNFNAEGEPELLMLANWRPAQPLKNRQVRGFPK

By inhibition is commonly meant the relative decrease from the control value, in per cent. Low readings indicate a weak effect, high ones a strong effect. The term IC50 denotes the point on the concentration scale where inhibition reaches its midpoint. A high value points to lower potency. By Ki is commonly meant a dissociation constant, usually derived from enzyme kinetics or from competition with a known ligand. Higher therefore signals lower affinity. For `CC1(C)[C@@H](O)CC[C@]2(C)[C@H]3C(=O)C=C4[C@@H]5C[C@@](C)(C(=O)NCCCN)CC[C@]5(C)CC[C@@]4(C)[C@]3(C)CC[C@@H]12`, the inhibition came out at 0% on Papain (Carica papaya) [1]; 35% in experiment [2]; 51% in the experiment on Candida antarctica [3]; 0% in [5]; 79% in experiment [6]. Further, in experiment [4], the IC50 is greater than 30 µM. In addition, the Ki on Cholinesterase was 5.43 µM; at Acetylcholinesterase it was greater than 100 µM. For the same molecule, the Ratio Ki in experiment [7] is greater than 18.4.
On to `COC(=O)[C@@]1(C)CC[C@]2(C)CC[C@]3(C)C(=CC(=O)[C@@H]4[C@@]5(C)CC[C@H](OC(=O)[C@@H](N)CCN)C(C)(C)[C@@H]5CC[C@]43C)[C@@H]2C1`, for which the inhibition came out at 0% on Papain (Carica papaya) [1]; 68% in experiment [2]; 38% in the experiment on Candida antarctica [3]; 0% in [5]; 16% in experiment [6]. For the same molecule, the IC50 in experiment [4] was 3.05 µM. For the same molecule, the Ki on Cholinesterase was greater than 100 µM; on Acetylcholinesterase, 18.7 µM. Moreover, the Ratio Ki in [7] is less than 0.19.
In [4], `CC1(C)[C@@H](O)CC[C@]2(C)[C@H]3C(=O)C=C4[C@@H]5C[C@@](C)(C(=O)On6nnc7ccccc76)CC[C@]5(C)CC[C@@]4(C)[C@]3(C)CC[C@@H]12` showed an IC50 greater than 30 µM. Also, the inhibition in [8] was 68%; in [9], 27%; in experiment [10] it was 49%; on Papain (Carica papaya) [11] it was 0%; in the experiment on Candida antarctica [12] it was 32%. For the same molecule, the Ki is 9.81 µM at Cholinesterase and greater than 20 µM on Acetylcholinesterase. For the same molecule, the Ratio Ki in experiment [7] was greater than 2.04.
Turning to `COC(=O)[C@@]1(C)CC[C@]2(C)CC[C@]3(C)C(=CC(=O)[C@@H]4[C@@]5(C)CC[C@H](OC(=O)[C@@H](N)CCC(=O)OCc6ccccc6)C(C)(C)[C@@H]5CC[C@]43C)[C@@H]2C1`, the inhibition on Papain (Carica papaya) [1] worked out at 0%; in experiment [2], 58%; with Candida antarctica [3] it was 51%; in experiment [5], 15%; in experiment [6] it was 16%. This molecule also came in with an IC50 in experiment [4] greater than 30 µM. Moreover, the Ki on Cholinesterase was greater than 100 µM; on Acetylcholinesterase, 16.1 µM. The Ratio Ki in [7] was less than 0.16.
On to `CC1(C)[C@@H](O)CC[C@]2(C)[C@H]3C(=O)C=C4[C@@H]5C[C@@](C)(C(=O)OCCCCCCBr)CC[C@]5(C)CC[C@@]4(C)[C@]3(C)CC[C@@H]12`, for which the inhibition against Papain (Carica papaya) [1] amounted to 0%; in experiment [2] it was 43%; with Candida antarctica [3], 45%; in [5], 0%; in experiment [6], 30%. The molecule also showed an IC50 in [4] greater than 30 µM. Further, the Ki at Cholinesterase was greater than 100 µM; on Acetylcholinesterase it was 13 µM. Also, the Ratio Ki in [7] is less than 0.13.

The values above are taken from ChEMBL document CHEMBL3286281, “Amino derivatives of glycyrrhetinic acid as potential inhibitors of cholinesterases” (Bioorg Med Chem, 2014).
